Screening data from PubChem BioAssay.
JMJD2C inh: inhibitors of GASC-1 histone demethylase, primary screen, biochemical, fluorescence, DELFIA europium. Lysine-specific demethylase 4C (Homo sapiens), Q9H3R0. AID 2099, 2009. 330,000 compounds, 0.069% hits. inhibition, % at 2.35 µM. GST-JMJD2C(1-420) H3K9me3 demethylation;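 active = more than half of a compound's replicate wells show inhibition beyond 50%, single wells judged on their own value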;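 also: signal counts dimethyl H3K9 product captured on neutravidin plate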
DAX1 inh-1: DAX1 (NR0B1) inhibitors on StAR promoter, primary screen, cell-based, luminescence, SF-1 (NR5A1), full-length DAX-1; HEK293T StAR-luciferase reporter, SF-1/DAX-1 repression relief; 370,000 compounds, 1.1% hits; inhibition, % at 6.8 µM;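 active = inhibition above the mean over all tested compounds plus 3 SD, cut at about 3.6% in these data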;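 also: higher inhibition means more luminescence from relief of DAX-1 repression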
NR2E3 ag-1: NR2E3 agonists in two-hybrid cells, primary screen, cell-based, luminescence, CHO-S, Gal4-NCOR/VP16-NR2E3; luciferase; inhibition of corepressor binding, % at 3.98 µM; 360,000 compounds, 0.35% hits; AID 602229, 2012;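 active = inhibition above the mean of all tested compounds plus 3 SD, cut at about 70% in these data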;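 also: higher means lower luciferase signal from less NR2E3 corepressor binding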
Target sequence (Q9Y5X4 whole entry, looked up, the tested form may be a part): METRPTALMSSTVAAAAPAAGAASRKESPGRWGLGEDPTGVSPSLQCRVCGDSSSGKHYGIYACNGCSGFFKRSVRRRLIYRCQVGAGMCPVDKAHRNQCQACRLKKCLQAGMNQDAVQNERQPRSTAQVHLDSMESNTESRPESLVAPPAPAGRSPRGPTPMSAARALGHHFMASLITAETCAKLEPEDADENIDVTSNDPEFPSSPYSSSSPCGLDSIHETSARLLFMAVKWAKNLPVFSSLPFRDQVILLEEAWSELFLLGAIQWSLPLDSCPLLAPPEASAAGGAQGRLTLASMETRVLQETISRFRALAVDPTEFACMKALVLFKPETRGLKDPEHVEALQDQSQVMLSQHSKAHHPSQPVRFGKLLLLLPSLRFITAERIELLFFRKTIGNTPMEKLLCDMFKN
DAX1 inh-2: DAX1 (NR0B1) inhibitors, primary screen, cell-based, HEK293, Gal4-DAX1, luciferase luminescence | Nuclear receptor subfamily 0 group B member 1 (Homo sapiens), P51843 | HEK293 Gal4-DAX1 luciferase reporter | inhibition, % at 6.75 µM | 340,000 compounds, 0.99% hits | AID 504766, 2011;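 active = inhibition above the mean over all tested compounds plus 3 SD, cut at about 4.2% in these data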;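 also: inhibition shows as a rise in luminescence from relieved DAX1 repression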
Target sequence (P51843 207-470 limits assumed): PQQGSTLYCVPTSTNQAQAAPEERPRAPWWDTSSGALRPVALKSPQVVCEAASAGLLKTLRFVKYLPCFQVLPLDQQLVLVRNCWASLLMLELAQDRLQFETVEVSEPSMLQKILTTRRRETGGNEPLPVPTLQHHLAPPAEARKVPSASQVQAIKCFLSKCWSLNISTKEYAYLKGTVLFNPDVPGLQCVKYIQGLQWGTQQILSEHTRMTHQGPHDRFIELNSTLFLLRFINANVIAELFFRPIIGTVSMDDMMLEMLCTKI
SMARCA2 act: SMARCA2 (BRM) function activators, primary screen, cell-based, luminescence, high throughput; 370,000 compounds, 1% hits; MG213 cells, MMTV-luciferase reporter, dexamethasone, overnight; activation, % at 9.1 µM; AID 652017, 2013; in the data active = activation above about 7.8%
NR2E3 ag-2: inhibitors of NR2E3-RetCOR corepressor binding, primary screen, NR2E3 agonist project, biochemical, TR-FRET, GST-NR2E3, biotin-RetCOR; Photoreceptor-specific nuclear receptor (Homo sapiens), Q9Y5X4; 1536-well; inhibition of corepressor binding, % at 4.78 µM; 320,000 compounds, 0.12% hits;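 active = percent inhibition above the cutoff of mean plus 3 SD of all tested compounds, set per screening campaign, cut at about 20% in these data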
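Format: 1536-well format; test system: GST-NR2E3 and biotin-RetCOR proteins; read-out basis: percent inhibition of TR-FRET ratio; timing: 5 h incubation at 4 °C; detection: time-resolved FRET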
Numbers stand for hits; n = inactive; x = no result shown. The list is not random: actives were taken first. Their share in the collection is about 3.2%.

SMILES | JMJD2C inh | DAX1 inh-1 | NR2E3 ag-1 | DAX1 inh-2 | SMARCA2 act | NR2E3 ag-2
O=[N+]([O-])c1ccc(NN=Cc2ccc3c(c2)OCO3)nc1 | x | n | n | 7.2 | n | x
Cc1occc1-c1nnc(SCCCC(=O)c2ccc(F)cc2)n1C | n | n | n | n | n | n
CCC1(C)NC(=O)N(CC(=O)N2CCC(Cc3ccccc3)CC2)C1=O (stereo not drawn) | n | n | n | n | n | n
COc1ccc(CSc2nnc(SCC(=O)Nc3ccc4c(c3)OCO4)s2)cc1 | x | n | x | x | n | x
COc1ccc(Cc2nc(=S)[nH][nH]2)cc1Br | n | n | n | 4.5 | n | n
COC(=O)c1ccc2c(c1)NC(=O)C(N(CC(C)C)CC(C)C)S2 (stereo not drawn) | n | n | n | 5.1 | n | n
O=C(NC1=NCCS1)c1ccccc1Cl | n | n | n | n | n | n
Cc1ccc(-c2nc3ccc(Cl)cn3c2Cc2ccsc2)cc1 | x | 4.2 | n | x | n | x
N#Cc1c(SCC(=O)Nc2ccc(Cl)cc2Cl)sc2c(O)cc(=O)[nH]c12 | n | n | n | n | 7.8 | n
COc1ccc(CN(CCN2CCOCC2)C(=O)c2cc(F)cc(F)c2)cc1OC | x | n | x | x | n | x
Cc1cccc(NC(=O)Nc2ccc3c(c2)CCC3)c1 | n | 4.1 | n | n | n | n
COc1ccc(-c2cn3ccccc3n2)cc1[N+](=O)[O-] | n | n | n | n | n | n
COc1ccc2nc(NC(=O)Nc3cccc4ccccc34)sc2c1 | n | n | n | n | n | n
CCOc1ccc(-n2c(SCC(=O)Nc3cc4oc5ccccc5c4cc3OC)nnc2-c2cccc(Cl)c2)cc1 | x | n | x | x | n | x
Cc1ccc(C(=O)NCC(=O)Nc2ccc3c(c2)CCC3)cc1 | n | n | n | n | n | x
CC(C)c1cc(C(C)C)c(S(=O)(=O)N2CCCC(C(=O)N3CCN(Cc4ccccc4)CC3)C2)c(C(C)C)c1 (stereo not drawn) | x | n | x | x | n | x
COc1cccc(NC(=O)Nc2ccc3c(c2)CCC3)c1 | n | 4.1 | n | n | n | n
C(=C\c1cc(/C=C/c2ccccc2)ncn1)/c1ccccc1 | n | n | n | 5.0 | n | n
COc1ccc(OC)c2sc(NC(=O)c3cccc(N4C(=O)CCC4=O)c3)nc12 | n | n | n | 4.5 | n | n
COc1ccc2c(c1)CN1C(=O)N(CCc3ccccc3)S(=O)(=O)CC21 (stereo not drawn) | x | n | x | x | n | x
COC(=O)C1=C(C)N(C)C(=NCc2cccc(C(F)(F)F)c2)NC1c1ccc(F)cc1 (stereo not drawn) | x | n | x | x | n | x
CCC(=O)Nc1ccc(S(=O)(=O)N2CCc3ccccc32)cc1 | n | n | n | n | n | n
COC(=O)c1ccccc1NC(=O)C1CC=CCC1C(=O)O (stereo not drawn) | n | n | n | n | n | n
O=c1c2c(nc3cc(-c4ccc(Br)cc4)[nH]n13)CCCC2 | n | 3.7 | n | 6.3 | n | n
CCN(CC(=O)Nc1ccc(NC(C)=O)cc1)CC(=O)Nc1cc(C)on1 | n | n | n | n | n | n
SMILES | JMJD2C inh | DAX1 inh-1 | NR2E3 ag-1 | DAX1 inh-2 | SMARCA2 act | NR2E3 ag-2
COc1ccc(NC(=O)c2cc(C)on2)cc1OC | n | n | n | n | n | n
O=c1ccc(/C=C/c2ccccc2)nn1Cc1ccccc1 | n | n | n | n | n | n
O=C(Nc1ccccn1)c1cc2cc([N+](=O)[O-])ccc2s1 | n | 4.1 | n | n | n | n
COc1ccccc1Cc1c(-c2ccc(F)cc2)nc2ccc(Cl)cn12 | x | 4.0 | n | x | n | x
C#CCNC(=O)C[C@@H]1C(=O)N(CCc2ccc(Cl)cc2)/C2=C/CCCCC[C@@]21C(=O)OCC | x | n | x | x | n | x
O=C1CC(/C=C/c2ccccc2)=Nc2ccccc2N1 | n | n | n | n | n | n
CC1(C)CC(NC(=O)c2ccc(Cl)c(Cl)c2)CC(C)(C)N1 | n | n | n | 4.6 | n | n
O=C(CSc1nnc(-c2ccc(Br)cc2)o1)Nc1cccc2ccccc12 | n | n | n | n | n | n
CCCCOCCCNC(=O)C[C@H]1C[C@@]2(C(=O)OC)C(=C[C@H](COCc3ccccc3)O[C@@H]2C)N(Cc2ccc(Cl)cc2Cl)C1=O | x | n | x | x | n | x
O=C(CCc1ccccc1)N[C@H]1[C@H](OCc2ccccc2)CCC[C@@]12C(=O)N(Cc1ccccc1)c1ccc(-c3cnccn3)cc12 | x | n | x | x | n | x
Cc1cc(N2CCN(C)CC2)nc2ccc(NC(=S)NCCN3CCc4ccccc4C3)cc12 | n | n | n | n | 7.9 | n
O=C1c2ccccc2C(c2nnnn2-c2ccc3c(c2)OCCO3)N1CCCn1ccnc1 (stereo not drawn) | x | 3.9 | n | x | n | x
NC(=O)c1cnn(-c2cc(Oc3ccccc3)ncn2)c1N | n | 3.7 | n | n | n | n
COC(=O)[C@]12C[C@H](CC(=O)N3CCN(C(=O)c4ccco4)CC3)C(=O)N(CCc3ccc(OC)c(OC)c3)C1=C[C@H](COCc1ccccc1)O[C@@H]2C | x | n | x | x | n | x
N/C(=N\OC(=O)c1ccc2c(c1)OCO2)c1ccncc1 | n | n | n | 5.1 | n | n
Cc1cc2[nH]c(=O)c(=O)[nH]c2cc1S(=O)(=O)Nc1ccccc1F | n | n | n | 4.6 | n | n
COc1cccc(/C=C(/C#N)c2nc3ccccc3[nH]2)c1OC(C)C(=O)O (stereo not drawn) | n | n | n | 7.0 | n | n
O=c1c2ccccc2[nH]c(=S)n1CCN1CCc2ccccc2C1 | n | n | n | 4.3 | n | n
Cc1ccc(/C(N)=N/OC(=O)c2ccc(Cl)cc2Cl)cc1 | n | n | n | 4.7 | n | n
CCCc1cc(=O)n2[nH]c(-c3cccc(Br)c3)cc2n1 | n | n | n | 5.6 | n | n
CC(C)(C)c1ccc(/C=C/C(=O)N2CCCCC2)cc1 | n | 3.7 | n | n | n | x
COc1cccc(N(C(=O)c2nc3nccc(C)n3n2)c2nc3ccccc3s2)c1 | n | 4.0 | n | n | n | n
O=C(/C=C\Nc1ccccn1)c1ccc(Cl)cc1 | n | 4.2 | n | n | n | n
Cc1ccccc1-c1cc2c(c3c1ccn3C)C1CCC2O1 (stereo not drawn) | x | 3.8 | n | x | n | x
COc1ccc(NC(=O)c2cc(C(C)C)on2)cc1OC | n | n | n | 5.0 | n | n
